Experiment [1] deals with A549. The experiment is described as follows: Cytotoxicity against human A549 cells by MTT assay. Type of experiment: functional. Conditions: read-out: ED50 (the source's name). The procedure, abridged: (§1)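 In vitro growth inhibition of A549 (human lung adenocarcinoma) and K562 (human […] leukemia) tumour cells. Potency is reported as ED50, the 50% effective dose of clonal inhibition, in µg/mL.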
(Tetrazolium dyes change colour on reduction, which living cells bring about.)

Experiment [2] relates to K562. The experiment is described as follows: Cytotoxicity against human K562 cells by MTT assay. Conditions: read-out: ED50 (the source's name). Type of experiment: functional. Summed up: as §1

`COC(=O)C[C@H]1C(C)(C)[C@H](OC(C)=O)[C@H](OC(C)=O)[C@@H]2O[C@]34CC(=O)O[C@@H](c5ccoc5)[C@]3(C)[C@@H](OC(C)=O)[C@@H](C(=O)[C@@H]4C)[C@@]21C` [CIPADESIN A]: the EC50 in experiment [1] and in experiment [2] was > 5 µg/mL in each case.

With `C=C1[C@]2(OC(C)=O)C[C@@]3(C)[C@H](c4ccoc4)OC(=O)C[C@]13O[C@H]1C[C@@H](OC(C)=O)C(C)(C)[C@H](CC(=O)OC)[C@@]1(C)C2=O` [CIPATRIJUGIN C], the EC50 in experiment [1] and in experiment [2] was > 5 µg/mL in each case.

In the case of `C=C1[C@H]2C(=O)[C@@]3(C)[C@H](C[C@@H](OC(C)=O)C(C)(C)[C@@H]3CC(=O)OC)O[C@@]13CC(=O)O[C@@H](c1ccoc1)[C@]3(C)[C@H]2OC(C)=O` [CIPATRIJUGIN D], the EC50 in experiment [1] and in experiment [2] was > 5 µg/mL in each case.

For `C=C1[C@]2(O)C[C@@]3(C)[C@H](c4ccoc4)OC(=O)C[C@]13O[C@H]1C[C@@H](OC(C)=O)C(C)(C)[C@H](CC(=O)OC)[C@@]1(C)C2=O` [CIPATRIJUGIN B], the EC50 in experiment [1] and in experiment [2] was > 5 µg/mL each time.

On to `C=C1[C@@H]2C[C@@]3(C)[C@H](c4ccoc4)OC(=O)C[C@]13O[C@H]1C[C@@H](OC(C)=O)C(C)(C)[C@H](CC(=O)OC)[C@@]1(C)C2=O` [CIPATRIJUGIN A], for which the EC50 in experiment [1] and in experiment [2] was > 5 µg/mL each time.

Turning to `COc1cccc2c1C(=O)c1c(O)c3c(c(O)c1C2=O)C[C@@](O)(C(=O)CO)C[C@@H]3O[C@H]1C[C@H](N)[C@H](O)[C@H](C)O1` [DOXORUBICIN], the EC50 in experiment [1] and in experiment [2] was 0.0595 µM throughout.

These data come from ChEMBL document CHEMBL1141255, “Trijugin-type limonoids from the leaves of Cipadessa cinerascens” (2007).
